Reference: ChEMBL document CHEMBL2331542, “Synthesis and in vitro antibacterial activity of quinolone/naphthyridone derivatives containing 3-alkoxyimino-4-(methyl)aminopiperidine scaffolds” (2013)
In brackets after ≈: the same amount, converted by molar mass.

test system: Staphylococcus aureus; assay: Antibacterial activity against methicillin-sensitive Staphylococcus aureus isolate 12-6; format: functional
Method in brief: (§1)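 MIC determined in vitro by a standard technique and defined as the lowest compound concentration giving complete inhibition of bacterial growth. The Gram-positive and Gram-negative panels were tested alongside gemifloxacin, levofloxacin and ciprofloxacin reference drugs.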

Question: With `CCO/N=C1\CN(c2nc3c(cc2F)c(=O)c(C(=O)O)cn3C2CC2)CCC1NC` (stereo unspecified) as the compound, how does the MIC read?
Answer: Its MIC is 0.25 µg/mL (≈ 0.599 µM).

test system: Escherichia coli; assay: Antibacterial activity against Escherichia coli isolate 12-1; format: functional; method in brief: as §1

Question: `CCO/N=C1\CN(c2nc3c(cc2F)c(=O)c(C(=O)O)cn3C2CC2)CCC1NC` (stereo unspecified) was tested. Which MIC did it give?
Answer: Its MIC is 32 µg/mL (≈ 76.7 µM).

test system: Streptococcus pneumoniae; assay: Antibacterial activity against Streptococcus pneumoniae isolate 12-5; format: functional; method in brief: as §1

Question: Which MIC does the source give for `CCO/N=C1\CN(c2nc3c(cc2F)c(=O)c(C(=O)O)cn3C2CC2)CCC1NC` (stereo unspecified) here?
Answer: Its MIC is 0.25 µg/mL (≈ 0.599 µM).

test system: Escherichia coli; assay: Antibacterial activity against Escherichia coli isolate 12-4; format: functional; method in brief: as §1

Question: `CCO/N=C1\CN(c2nc3c(cc2F)c(=O)c(C(=O)O)cn3C2CC2)CCC1NC` (stereo unspecified) was tested. Which MIC did it give?
Answer: The MIC was over 128 µg/mL.

test system: Klebsiella pneumoniae; assay: Antibacterial activity against extended-spectrum beta-lactamase-producing Klebsiella pneumoniae isolate 12-2; format: functional; method in brief: as §1

Question: For `CCO/N=C1\CN(c2nc3c(cc2F)c(=O)c(C(=O)O)cn3C2CC2)CCC1NC` (stereo unspecified), which MIC is on record?
Answer: The MIC was over 128 µg/mL.

test system: Staphylococcus epidermidis; assay: Antibacterial activity against methicillin-sensitive Staphylococcus epidermidis isolate 12-2; format: functional; method in brief: as §1

Question: For `CCO/N=C1\CN(c2nc3c(cc2F)c(=O)c(C(=O)O)cn3C2CC2)CCC1NC` (stereo unspecified), which MIC is on record?
Answer: The MIC was 4 µg/mL (≈ 9.58 µM).

test system: Staphylococcus aureus; assay: Antibacterial activity against methicillin-resistant Staphylococcus aureus isolate 12-3; format: functional
Method in brief: (§2)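 MIC determined in vitro by standard techniques, defined as the lowest compound concentration giving complete inhibition of bacterial growth. Gemifloxacin, levofloxacin and ciprofloxacin were tested alongside as reference drugs.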

Question: Which MIC does the source give for `CCO/N=C1\CN(c2nc3c(cc2F)c(=O)c(C(=O)O)cn3C2CC2)CCC1NC` (stereo unspecified) here?
Answer: Its MIC is 4 µg/mL (≈ 9.58 µM).

test system: Staphylococcus aureus; assay: Antibacterial activity against methicillin-sensitive Staphylococcus aureus isolate 12-7; format: functional; method in brief: as §1

Question: `CCO/N=C1\CN(c2nc3c(cc2F)c(=O)c(C(=O)O)cn3C2CC2)CCC1NC` (stereo unspecified) was tested. Which MIC did it give?
Answer: The MIC was 32 µg/mL (≈ 76.7 µM).

test system: Klebsiella pneumoniae; assay: Antibacterial activity against extended-spectrum beta-lactamase-producing Klebsiella pneumoniae isolate 12-4; format: functional; method in brief: as §1

Question: For `CCO/N=C1\CN(c2nc3c(cc2F)c(=O)c(C(=O)O)cn3C2CC2)CCC1NC` (stereo unspecified), which MIC is on record?
Answer: Its MIC is over 128 µg/mL.

test system: Streptococcus pneumoniae; assay: Antibacterial activity against Streptococcus pneumoniae isolate 12-2; format: functional; method in brief: as §1

Question: For `CCO/N=C1\CN(c2nc3c(cc2F)c(=O)c(C(=O)O)cn3C2CC2)CCC1NC` (stereo unspecified), which MIC is on record?
Answer: The MIC was 0.25 µg/mL (≈ 0.599 µM).

test system: Staphylococcus aureus; assay: Antibacterial activity against methicillin-resistant Staphylococcus aureus isolate 12-15; format: functional; method in brief: as §2

Question: For `CCO/N=C1\CN(c2nc3c(cc2F)c(=O)c(C(=O)O)cn3C2CC2)CCC1NC` (stereo unspecified), which MIC is on record?
Answer: The MIC was 4 µg/mL (≈ 9.58 µM).

test system: Staphylococcus epidermidis; assay: Antibacterial activity against methicillin-sensitive Staphylococcus epidermidis isolate 12-3; format: functional; method in brief: as §1

Question: For `CCO/N=C1\CN(c2nc3c(cc2F)c(=O)c(C(=O)O)cn3C2CC2)CCC1NC` (stereo unspecified), which MIC is on record?
Answer: The MIC was 1 µg/mL (≈ 2.4 µM).

test system: Staphylococcus aureus; assay: Antibacterial activity against methicillin-resistant Staphylococcus aureus isolate 12-13; format: functional; method in brief: as §2

Question: For `CCO/N=C1\CN(c2nc3c(cc2F)c(=O)c(C(=O)O)cn3C2CC2)CCC1NC` (stereo unspecified), which MIC is on record?
Answer: Its MIC is 4 µg/mL (≈ 9.58 µM).

test system: Klebsiella pneumoniae; assay: Antibacterial activity against extended-spectrum beta-lactamase-producing Klebsiella pneumoniae isolate 12-1; format: functional; method in brief: as §1

Question: `CCO/N=C1\CN(c2nc3c(cc2F)c(=O)c(C(=O)O)cn3C2CC2)CCC1NC` (stereo unspecified) was tested. Which MIC did it give?
Answer: Its MIC is 64 µg/mL (≈ 153 µM).

test system: Staphylococcus epidermidis; assay: Antibacterial activity against methicillin-sensitive Staphylococcus epidermidis isolate 12-1; format: functional; method in brief: as §1

Question: For `CCO/N=C1\CN(c2nc3c(cc2F)c(=O)c(C(=O)O)cn3C2CC2)CCC1NC` (stereo unspecified), which MIC is on record?
Answer: Its MIC is 1 µg/mL (≈ 2.4 µM).

test system: Staphylococcus aureus; assay: Antibacterial activity against methicillin-sensitive Staphylococcus aureus isolate 12-10; format: functional; method in brief: as §1

Question: For `CCO/N=C1\CN(c2nc3c(cc2F)c(=O)c(C(=O)O)cn3C2CC2)CCC1NC` (stereo unspecified), which MIC is on record?
Answer: Its MIC is 0.5 µg/mL (≈ 1.2 µM).

test system: Escherichia coli; assay: Antibacterial activity against extended-spectrum beta-lactamase-producing Escherichia coli isolate 12-1; format: functional; method in brief: as §1

Question: For `CCO/N=C1\CN(c2nc3c(cc2F)c(=O)c(C(=O)O)cn3C2CC2)CCC1NC` (stereo unspecified), which MIC is on record?
Answer: Its MIC is over 128 µg/mL.

test system: Escherichia coli; assay: Antibacterial activity against Escherichia coli ATCC 25922; format: functional; method in brief: as §1

Question: For `CCO/N=C1\CN(c2nc3c(cc2F)c(=O)c(C(=O)O)cn3C2CC2)CCC1NC` (stereo unspecified), which MIC is on record?
Answer: The MIC was 4 µg/mL (≈ 9.58 µM).

test system: Staphylococcus epidermidis; assay: Antibacterial activity against methicillin-resistant Staphylococcus epidermidis isolate 12-33; format: functional; method in brief: as §2

Question: Which MIC does the source give for `CCO/N=C1\CN(c2nc3c(cc2F)c(=O)c(C(=O)O)cn3C2CC2)CCC1NC` (stereo unspecified) here?
Answer: Its MIC is 0.25 µg/mL (≈ 0.599 µM).

test system: Escherichia coli; assay: Antibacterial activity against extended-spectrum beta-lactamase-producing Escherichia coli isolate 12-2; format: functional; method in brief: as §1

Question: Which MIC does the source give for `CCO/N=C1\CN(c2nc3c(cc2F)c(=O)c(C(=O)O)cn3C2CC2)CCC1NC` (stereo unspecified) here?
Answer: Its MIC is over 128 µg/mL.

test system: Escherichia coli; assay: Antibacterial activity against extended-spectrum beta-lactamase-producing Escherichia coli isolate 12-4; format: functional; method in brief: as §1

Question: How did the MIC turn out when `CCO/N=C1\CN(c2nc3c(cc2F)c(=O)c(C(=O)O)cn3C2CC2)CCC1NC` (stereo unspecified) was run?
Answer: The MIC was 32 µg/mL (≈ 76.7 µM).

test system: Pseudomonas aeruginosa; assay: Antibacterial activity against Pseudomonas aeruginosa isolate 12-2; format: functional; method in brief: as §1

Question: With `CCO/N=C1\CN(c2nc3c(cc2F)c(=O)c(C(=O)O)cn3C2CC2)CCC1NC` (stereo unspecified) as the compound, how does the MIC read?
Answer: Its MIC is 128 µg/mL (≈ 307 µM).

test system: Klebsiella pneumoniae; assay: Antibacterial activity against Klebsiella pneumoniae isolate 12-1; format: functional; method in brief: as §1

Question: Which MIC does the source give for `CCO/N=C1\CN(c2nc3c(cc2F)c(=O)c(C(=O)O)cn3C2CC2)CCC1NC` (stereo unspecified) here?
Answer: The MIC was 4 µg/mL (≈ 9.58 µM).

test system: Klebsiella pneumoniae; assay: Antibacterial activity against Klebsiella pneumoniae isolate 12-2; format: functional; method in brief: as §1

Question: With `CCO/N=C1\CN(c2nc3c(cc2F)c(=O)c(C(=O)O)cn3C2CC2)CCC1NC` (stereo unspecified) as the compound, how does the MIC read?
Answer: The MIC was 4 µg/mL (≈ 9.58 µM).

test system: Klebsiella pneumoniae; assay: Antibacterial activity against Klebsiella pneumoniae isolate 12-4; format: functional; method in brief: as §1

Question: Which MIC does the source give for `CCO/N=C1\CN(c2nc3c(cc2F)c(=O)c(C(=O)O)cn3C2CC2)CCC1NC` (stereo unspecified) here?
Answer: Its MIC is 2 µg/mL (≈ 4.79 µM).

test system: Staphylococcus epidermidis; assay: Antibacterial activity against methicillin-resistant Staphylococcus epidermidis isolate 12-35; format: functional; method in brief: as §2

Question: `CCO/N=C1\CN(c2nc3c(cc2F)c(=O)c(C(=O)O)cn3C2CC2)CCC1NC` (stereo unspecified) was tested. Which MIC did it give?
Answer: Its MIC is 1 µg/mL (≈ 2.4 µM).

test system: Pseudomonas aeruginosa; assay: Antibacterial activity against Pseudomonas aeruginosa isolate 12-1; format: functional; method in brief: as §1

Question: With `CCO/N=C1\CN(c2nc3c(cc2F)c(=O)c(C(=O)O)cn3C2CC2)CCC1NC` (stereo unspecified) as the compound, how does the MIC read?
Answer: The MIC was 128 µg/mL (≈ 307 µM).

test system: Staphylococcus epidermidis; assay: Antibacterial activity against methicillin-resistant Staphylococcus epidermidis isolate 12-5; format: functional; method in brief: as §2

Question: How did the MIC turn out when `CCO/N=C1\CN(c2nc3c(cc2F)c(=O)c(C(=O)O)cn3C2CC2)CCC1NC` (stereo unspecified) was run?
Answer: The MIC was 1 µg/mL (≈ 2.4 µM).

test system: Escherichia coli; assay: Antibacterial activity against Escherichia coli isolate 12-5; format: functional; method in brief: as §1

Question: With `CCO/N=C1\CN(c2nc3c(cc2F)c(=O)c(C(=O)O)cn3C2CC2)CCC1NC` (stereo unspecified) as the compound, how does the MIC read?
Answer: Its MIC is over 128 µg/mL.

test system: Pseudomonas aeruginosa; assay: Antibacterial activity against Pseudomonas aeruginosa ATCC 27853; format: functional; method in brief: as §1

Question: For `CCO/N=C1\CN(c2nc3c(cc2F)c(=O)c(C(=O)O)cn3C2CC2)CCC1NC` (stereo unspecified), which MIC is on record?
Answer: Its MIC is 4 µg/mL (≈ 9.58 µM).

test system: Staphylococcus aureus; assay: Antibacterial activity against Staphylococcus aureus […]; format: functional; method in brief: as §1

Question: Which MIC does the source give for `CCO/N=C1\CN(c2nc3c(cc2F)c(=O)c(C(=O)O)cn3C2CC2)CCC1NC` (stereo unspecified) here?
Answer: The MIC was 0.5 µg/mL (≈ 1.2 µM).
